# From ChEMBL document CHEMBL4261600 (Eur J Med Chem, 2018)
# Activity calls are given as the source filed them.
# Columns and labels:
# [1] = molecular target: TGF-beta receptor type-1 (Homo sapiens) (UniProt P36897); assay: Binding affinity to wild-type human partial length TGFBR1 (D179 to M503 residues) expressed in bacterial expression system assessed as remaining unbound target protein level at 1000 nM by Kinomescan method relative to control
# [2] = molecular target: 5'-AMP-activated protein kinase catalytic subunit alpha-2 (Homo sapiens) (UniProt P54646); assay: Binding affinity to wild-type human partial length AMPK alpha2 (M1 to E306 residues) expressed in bacterial expression system assessed as remaining unbound target protein level at 1000 nM by Kinomescan method relative to control
# How it was run: (§1)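 Profiled in a KINOMEscan binding panel with the inhibitor at a single concentration of 1 μM. Binding to each kinase was read out as percent of control, relative to a DMSO control. Strong binders were defined as those with a percent control value below 1.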
# MV4-11 = assay: Induction of apoptosis in human MV4-11 cells assessed as decrease in BCL-2 level up to 3 uM after 2 hrs by immunoblotting analysis; assay type: functional, cell-based
# [3] = molecular target: Ribosomal protein S6 kinase alpha-3 (Homo sapiens) (UniProt P51812); assay: Binding affinity to wild-type human partial length N-terminal RSK2 kinase domain 1 (M1 to D394 residues) expressed in mammalian expression system assessed as remaining unbound target protein level at 1000 nM by Kinomescan method relative to control
# [4] = tested on: Receptor-type tyrosine-protein kinase FLT3 (Homo sapiens), P36888 [UNDEFINED MUTATION]; assay: Binding affinity to human partial length FLT3 ITD/F691L double mutant expressed in bacterial expression system assessed as remaining unbound target protein level at 1000 nM by Kinomescan method relative to control
# How it was run: (§2)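 KINOMEscan competition-binding profiling across the panel of 468 kinases and mutants, with inhibitor tested at 1 μM. Binding is expressed as percent of control, with DMSO as the reference control.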
# [5] = tested on: Epidermal growth factor receptor (Homo sapiens), P00533 [UNDEFINED MUTATION]; assay: Binding affinity to human partial length EGFR L747-E749del/A750P mutant expressed in bacterial expression system assessed as remaining unbound target protein level at 1000 nM by Kinomescan method relative to control; how it was run: as §2
# [6] = molecular target: Casein kinase I isoform alpha-like (Homo sapiens) (UniProt Q8N752); assay: Binding affinity to wild-type human full length CSNK1A1L (M1 to N337 residues) expressed in bacterial expression system assessed as remaining unbound target protein level at 1000 nM by Kinomescan method relative to control
# How it was run: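 Single-point competition binding screen across a panel of 468 kinases and mutants, with the inhibitor at 1 μM. Binding is read out as percent of a DMSO control, and targets below 1 percent control were classed as strong binders.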
# [7] = molecular target: Serine/threonine-protein kinase 4 (Homo sapiens) (UniProt Q13043); assay: Binding affinity to wild-type human full length MST1 (M1 to F487 residues) expressed in bacterial expression system assessed as remaining unbound target protein level at 1000 nM by Kinomescan method relative to control
# How it was run: (§3)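 KINOMEscan competition binding profile across a panel of 468 kinases and mutants, with the inhibitor tested at a single concentration of 1 μM. Binding is reported as percent of control, meaning signal relative to a DMSO control.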
# [8] = molecular target: Hepatocyte growth factor receptor (Homo sapiens) (UniProt P08581); assay: Binding affinity to wild-type human partial length MET (D1010 to S1367 residues) expressed in bacterial expression system assessed as remaining unbound target protein level at 1000 nM by Kinomescan method relative to control
# Homo sapiens = organism: Homo sapiens; assay: Induction of apoptosis in human MEC1 cells assessed as decrease in c-MYC level after 2 hrs by immunoblotting analysis; assay type: functional, cell-based
# [9] = molecular target: Cyclin-dependent kinase 14 (Homo sapiens) (UniProt O94921); assay: Binding affinity to wild-type human full length PFTK1 (M1 to H451 residues) expressed in bacterial expression system assessed as remaining unbound target protein level at 1000 nM by Kinomescan method relative to control; how it was run: as §3
# [10] = molecular target: Serine/threonine-protein kinase MRCK beta (Homo sapiens) (UniProt Q9Y5S2); assay: Binding affinity to wild-type human partial length MRCKB (L56 to S417 residues) expressed in bacterial expression system assessed as remaining unbound target protein level at 1000 nM by Kinomescan method relative to control
# [11] = Antiproliferative activity against CHO cells after 72 hrs by Celltiter-Glo assay; assay type: cell-based, Cricetulus griseus; conditions: chinese hamster
# How it was run: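 Cells seeded at 3000/well in 96-well plates, exposed to serially diluted compound for 72 h at 37 °C, 5% CO2. Viability read by CellTiter-Glo luminescence and normalized to DMSO control. GI50 derived from curve fit, mean of three independent measurements. Culture media: DMEM/10% FBS for adherent lines; IMDM for MV4-11 and MEC-1/2; RPMI 1640 for suspension lines and CHL.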
# [12] = molecular target: Phosphatidylinositol 4,5-bisphosphate 3-kinase catalytic subunit alpha isoform (Homo sapiens) (UniProt P42336); assay: Binding affinity to wild-type human partial length PIK3CA (R108 to N1068 residues) expressed in mammalian expression system assessed as remaining unbound target protein level at 1000 nM by Kinomescan method relative to control
# [13] = molecular target: Proto-oncogene tyrosine-protein kinase receptor Ret (Homo sapiens) (UniProt P07949); assay: Binding affinity to wild-type human partial length RET (E713 to D1014 residues) expressed in bacterial expression system assessed as remaining unbound target protein level at 1000 nM by Kinomescan method relative to control
# [14] = molecular target: Serine/threonine-protein kinase ULK1 (Homo sapiens) (UniProt O75385); assay: Binding affinity to wild-type human partial length ULK1 (M1 to T309 residues) expressed in mammalian expression system assessed as remaining unbound target protein level at 1000 nM by Kinomescan method relative to control
# [15] = tested on: Mast/stem cell growth factor receptor Kit (Homo sapiens), P10721 [V559D]; assay: Binding affinity to human partial length KIT V559D mutant (Y545 to D952 residues) expressed in bacterial expression system assessed as remaining unbound target protein level at 1000 nM by Kinomescan method relative to control; how it was run: as §2
# [16] = molecular target: TGF-beta receptor type-2 (Homo sapiens) (UniProt P37173); assay: Binding affinity to wild-type human partial length TGFBR2 (I218 to K567 residues) expressed in bacterial expression system assessed as remaining unbound target protein level at 1000 nM by Kinomescan method relative to control
# [17] = molecular target: Serine/threonine-protein kinase B-raf (Homo sapiens) (UniProt P15056); assay: Binding affinity to wild-type human partial length BRAF (S429 to E741 residues) expressed in mammalian expression system assessed as remaining unbound target protein level at 1000 nM by Kinomescan method relative to control; how it was run: as §1
# [18] = molecular target: Cyclin-dependent kinase 5/CDK5 activator 1 (Homo sapiens, UniProt Q00535); assay: Inhibition of recombinant full length His/GST-tagged human CDK5/p25 expressed in baculovirus expression system
# [19] = molecular target: Dual specificity testis-specific protein kinase 1 (Homo sapiens) (UniProt Q15569); assay: Binding affinity to wild-type human full length TESK1 (R37 to S626 residues) expressed in bacterial expression system assessed as remaining unbound target protein level at 1000 nM by Kinomescan method relative to control; how it was run: as §1
# Proto-oncogene tyrosine-protein kinase receptor Ret (Homo sapiens), sequence (P07949 whole entry, the tested form may be a part): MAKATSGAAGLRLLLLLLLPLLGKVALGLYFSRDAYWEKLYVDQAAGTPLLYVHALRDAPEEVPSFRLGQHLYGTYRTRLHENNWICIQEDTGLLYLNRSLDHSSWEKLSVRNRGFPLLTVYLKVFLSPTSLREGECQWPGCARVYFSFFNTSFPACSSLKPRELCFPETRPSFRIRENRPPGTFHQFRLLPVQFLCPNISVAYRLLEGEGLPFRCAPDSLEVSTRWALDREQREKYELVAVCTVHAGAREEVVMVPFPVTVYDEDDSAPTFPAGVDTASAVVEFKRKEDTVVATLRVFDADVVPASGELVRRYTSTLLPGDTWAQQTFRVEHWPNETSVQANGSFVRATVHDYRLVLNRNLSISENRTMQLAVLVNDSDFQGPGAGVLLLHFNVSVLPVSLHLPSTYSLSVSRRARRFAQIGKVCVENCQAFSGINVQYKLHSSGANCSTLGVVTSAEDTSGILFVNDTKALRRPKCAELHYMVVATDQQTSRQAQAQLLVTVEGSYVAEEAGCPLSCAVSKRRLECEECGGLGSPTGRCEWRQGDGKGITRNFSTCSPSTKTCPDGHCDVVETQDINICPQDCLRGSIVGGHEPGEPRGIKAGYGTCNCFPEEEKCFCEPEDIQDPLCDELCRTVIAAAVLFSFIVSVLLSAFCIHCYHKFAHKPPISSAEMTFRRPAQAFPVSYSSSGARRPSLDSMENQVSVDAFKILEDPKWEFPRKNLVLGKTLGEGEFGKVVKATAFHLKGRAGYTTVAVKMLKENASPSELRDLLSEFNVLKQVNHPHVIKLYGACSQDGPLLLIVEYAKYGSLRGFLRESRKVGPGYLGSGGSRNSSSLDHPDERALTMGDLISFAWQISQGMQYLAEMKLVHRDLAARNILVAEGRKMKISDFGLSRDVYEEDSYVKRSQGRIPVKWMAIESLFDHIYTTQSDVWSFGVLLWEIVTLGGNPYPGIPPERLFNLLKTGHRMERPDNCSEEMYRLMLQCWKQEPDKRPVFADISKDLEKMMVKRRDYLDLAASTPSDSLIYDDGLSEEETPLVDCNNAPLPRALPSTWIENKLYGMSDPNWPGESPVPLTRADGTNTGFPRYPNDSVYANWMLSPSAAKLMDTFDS
# 5'-AMP-activated protein kinase catalytic subunit alpha-2 (Homo sapiens), sequence (P54646 whole entry, looked up, the tested form may be a part): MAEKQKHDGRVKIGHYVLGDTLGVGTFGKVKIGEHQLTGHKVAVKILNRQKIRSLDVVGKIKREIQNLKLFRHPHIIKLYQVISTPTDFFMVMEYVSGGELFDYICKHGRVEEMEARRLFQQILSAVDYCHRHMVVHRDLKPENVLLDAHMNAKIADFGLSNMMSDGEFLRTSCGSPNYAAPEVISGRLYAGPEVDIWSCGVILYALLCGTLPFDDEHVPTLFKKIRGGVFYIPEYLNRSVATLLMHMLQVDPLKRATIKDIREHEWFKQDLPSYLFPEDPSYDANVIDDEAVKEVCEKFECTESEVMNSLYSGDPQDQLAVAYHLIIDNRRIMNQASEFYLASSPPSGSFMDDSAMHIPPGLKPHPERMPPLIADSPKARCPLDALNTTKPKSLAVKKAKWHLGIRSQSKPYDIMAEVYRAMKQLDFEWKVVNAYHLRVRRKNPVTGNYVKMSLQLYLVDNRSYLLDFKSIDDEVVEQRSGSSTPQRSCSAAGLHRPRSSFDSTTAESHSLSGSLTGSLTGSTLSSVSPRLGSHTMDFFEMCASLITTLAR
# Serine/threonine-protein kinase B-raf (Homo sapiens), sequence (P15056 whole entry, the tested form may be a part): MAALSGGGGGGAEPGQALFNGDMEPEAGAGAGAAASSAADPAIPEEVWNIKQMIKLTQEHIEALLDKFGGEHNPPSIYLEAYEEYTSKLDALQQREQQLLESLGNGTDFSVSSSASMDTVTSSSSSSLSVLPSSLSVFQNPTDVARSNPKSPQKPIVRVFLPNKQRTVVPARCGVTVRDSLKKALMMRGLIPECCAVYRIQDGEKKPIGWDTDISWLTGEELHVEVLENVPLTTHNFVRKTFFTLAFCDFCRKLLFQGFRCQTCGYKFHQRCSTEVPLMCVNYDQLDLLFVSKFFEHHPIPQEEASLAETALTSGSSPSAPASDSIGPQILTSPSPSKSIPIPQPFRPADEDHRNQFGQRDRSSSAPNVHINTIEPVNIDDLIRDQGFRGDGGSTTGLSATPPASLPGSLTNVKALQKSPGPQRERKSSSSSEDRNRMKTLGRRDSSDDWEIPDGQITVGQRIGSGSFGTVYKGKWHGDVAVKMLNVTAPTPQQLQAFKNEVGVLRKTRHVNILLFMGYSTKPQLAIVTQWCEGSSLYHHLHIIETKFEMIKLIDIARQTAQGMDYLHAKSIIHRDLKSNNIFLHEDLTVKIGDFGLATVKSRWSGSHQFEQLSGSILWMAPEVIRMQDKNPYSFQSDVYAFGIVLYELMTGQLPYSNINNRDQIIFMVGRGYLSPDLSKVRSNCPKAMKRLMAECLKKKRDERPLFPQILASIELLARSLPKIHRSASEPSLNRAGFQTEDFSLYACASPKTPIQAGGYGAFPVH
# TGF-beta receptor type-2 (Homo sapiens), sequence (P37173 whole entry, the tested form may be a part): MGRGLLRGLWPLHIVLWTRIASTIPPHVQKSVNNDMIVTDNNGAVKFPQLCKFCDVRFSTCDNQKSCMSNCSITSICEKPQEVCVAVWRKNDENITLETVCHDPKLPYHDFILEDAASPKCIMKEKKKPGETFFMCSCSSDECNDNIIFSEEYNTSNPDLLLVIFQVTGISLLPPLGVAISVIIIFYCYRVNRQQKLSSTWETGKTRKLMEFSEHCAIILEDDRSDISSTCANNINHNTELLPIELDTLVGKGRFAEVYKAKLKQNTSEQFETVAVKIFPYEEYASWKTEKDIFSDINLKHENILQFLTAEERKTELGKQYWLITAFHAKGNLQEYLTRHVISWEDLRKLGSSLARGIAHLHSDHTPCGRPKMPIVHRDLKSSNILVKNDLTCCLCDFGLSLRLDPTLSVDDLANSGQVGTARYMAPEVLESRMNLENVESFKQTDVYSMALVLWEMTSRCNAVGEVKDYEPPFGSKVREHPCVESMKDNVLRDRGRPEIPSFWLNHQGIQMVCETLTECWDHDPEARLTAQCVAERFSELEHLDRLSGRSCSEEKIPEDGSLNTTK
# Hepatocyte growth factor receptor (Homo sapiens), sequence (P08581 whole entry, the tested form may be a part): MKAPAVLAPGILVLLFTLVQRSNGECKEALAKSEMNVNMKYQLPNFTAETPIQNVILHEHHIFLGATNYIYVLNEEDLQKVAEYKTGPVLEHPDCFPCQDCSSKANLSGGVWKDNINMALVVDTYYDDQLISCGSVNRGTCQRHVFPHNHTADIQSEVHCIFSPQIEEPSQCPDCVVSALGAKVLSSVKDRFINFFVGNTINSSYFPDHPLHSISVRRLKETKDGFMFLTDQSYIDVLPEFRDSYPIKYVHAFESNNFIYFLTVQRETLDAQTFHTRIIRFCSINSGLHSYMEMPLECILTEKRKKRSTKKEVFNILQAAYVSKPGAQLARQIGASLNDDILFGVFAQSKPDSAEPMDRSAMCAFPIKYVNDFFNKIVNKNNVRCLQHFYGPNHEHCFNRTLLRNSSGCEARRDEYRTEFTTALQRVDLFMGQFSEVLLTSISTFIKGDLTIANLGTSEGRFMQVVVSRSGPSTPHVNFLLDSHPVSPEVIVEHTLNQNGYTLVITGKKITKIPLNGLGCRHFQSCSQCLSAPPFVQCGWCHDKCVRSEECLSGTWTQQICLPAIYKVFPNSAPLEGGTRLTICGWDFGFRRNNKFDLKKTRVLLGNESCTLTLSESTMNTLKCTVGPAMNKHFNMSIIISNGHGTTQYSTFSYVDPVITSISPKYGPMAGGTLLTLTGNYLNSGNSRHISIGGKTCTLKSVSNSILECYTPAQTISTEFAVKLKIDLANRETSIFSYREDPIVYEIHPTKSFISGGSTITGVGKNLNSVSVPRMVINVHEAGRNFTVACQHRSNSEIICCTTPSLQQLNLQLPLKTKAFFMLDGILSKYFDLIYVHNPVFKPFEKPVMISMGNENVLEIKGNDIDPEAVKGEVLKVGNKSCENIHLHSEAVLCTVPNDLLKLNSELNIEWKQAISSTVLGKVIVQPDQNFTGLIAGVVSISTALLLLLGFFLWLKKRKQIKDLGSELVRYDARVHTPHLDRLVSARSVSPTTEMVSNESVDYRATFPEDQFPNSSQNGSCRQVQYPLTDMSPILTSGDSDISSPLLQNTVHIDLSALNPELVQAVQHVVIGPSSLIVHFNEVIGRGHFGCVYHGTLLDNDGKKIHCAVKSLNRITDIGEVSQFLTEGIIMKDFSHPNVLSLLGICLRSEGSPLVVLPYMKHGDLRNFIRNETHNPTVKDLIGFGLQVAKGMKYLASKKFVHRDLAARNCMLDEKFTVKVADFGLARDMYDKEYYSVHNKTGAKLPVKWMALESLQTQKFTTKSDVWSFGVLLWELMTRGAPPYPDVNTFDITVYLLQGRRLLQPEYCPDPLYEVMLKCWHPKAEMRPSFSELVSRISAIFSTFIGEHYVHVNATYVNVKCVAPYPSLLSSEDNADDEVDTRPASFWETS
# Cyclin-dependent kinase 14 (Homo sapiens), sequence (O94921 whole entry, the tested form may be a part): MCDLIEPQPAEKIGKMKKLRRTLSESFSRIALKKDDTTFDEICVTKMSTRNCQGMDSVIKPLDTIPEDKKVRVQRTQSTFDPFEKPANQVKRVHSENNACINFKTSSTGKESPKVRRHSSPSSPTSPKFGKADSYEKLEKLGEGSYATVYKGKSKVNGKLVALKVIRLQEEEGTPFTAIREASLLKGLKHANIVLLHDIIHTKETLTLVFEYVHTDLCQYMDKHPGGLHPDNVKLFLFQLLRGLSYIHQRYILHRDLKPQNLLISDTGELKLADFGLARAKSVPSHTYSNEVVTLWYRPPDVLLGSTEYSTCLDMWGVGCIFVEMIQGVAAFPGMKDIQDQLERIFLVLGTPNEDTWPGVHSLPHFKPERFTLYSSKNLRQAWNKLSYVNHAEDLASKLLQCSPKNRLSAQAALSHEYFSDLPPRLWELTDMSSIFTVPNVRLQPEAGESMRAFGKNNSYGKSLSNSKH
compound,measurement,setting,value
COCCN[C@H]1CC[C@H](Nc2cc(-c3csc(NCC4(C#N)CCOCC4)n3)c(Cl)cn2)CC1,Activity,[1],98%
same,Activity,[2],100%
same,Activity,MV4-11,inactive
same,Activity,[3],100%
same,Activity,[4],75%
same,Activity,[5],92%
same,Activity,[6],96%
same,Activity,[7],99%
same,Activity,[8],73%
same,Activity,Homo sapiens,Dose-dependent effect
same,Activity,[9],80%
same,Activity,[10],100%
same,GI50 at 72 h,[11],1100 nM
same,Activity,[12],95%
same,Activity,[13],100%
same,Activity,[14],100%
same,Activity,[15],100%
same,Activity,[16],100%
same,Activity,[17],97%
same,IC50,[18],4640 nM
same,Activity,[19],92%
